Assay outcomes (PubChem BioAssay)
This is a sample that favours compounds with a hit; in the whole collection about 3% have one here.
SENP8 block-1 = SENP8 protease inhibitors, primary screen, biochemical, luminescence; Sentrin-specific protease 8 (Homo sapiens), Q96LD8; AID 2540, 2010; inhibition, % at 10 µM; purified SENP8, Z-RLRGG-aminoluciferin cleavage; 1.2% of 330,000 active; in the data active = inhibition above about 50%
Target sequence (Q96LD8 whole entry, looked up): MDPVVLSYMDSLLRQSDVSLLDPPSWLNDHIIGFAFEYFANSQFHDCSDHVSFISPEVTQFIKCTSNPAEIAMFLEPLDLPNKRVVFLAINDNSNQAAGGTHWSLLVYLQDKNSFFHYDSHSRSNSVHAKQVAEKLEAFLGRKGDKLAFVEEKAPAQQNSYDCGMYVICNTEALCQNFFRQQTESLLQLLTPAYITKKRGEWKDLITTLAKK
Apaf1 inhib = inhibitors of human Apaf-1 apoptosome, primary screen, biochemical, DEVD-Rh110 fluorescence, uHTS. Apoptotic protease-activating factor 1 (Homo sapiens), O14727. 0.71% of 330,000 active. inhibition, % at 20 µM. reconstituted apoptosome caspase-3 activity; active = inhibition of at least 40% at 20 µM
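Material: reconstituted apoptosome with Apaf-1, cytochrome c, caspase-9, procaspase-3, dATP / Buffer or medium: pH 7.5 Hepes buffer with CHAPS, BSA, DTT / Also added: cytochrome c with DEVD-Rh110 / Schedule: compound with Apaf-1, dATP, procaspase-3 30 min, then 50 min reaction, room temperature / Technique: rhodamine 110 fluorescence at Ex 480/Em 540 nm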
UBC13 polyUb = UBC13 polyubiquitin chain formation inhibitors, primary screen, biochemical, TR-FRET, uHTS; inhibition, % at 20 µM; 0.47% of 330,000 active; Ubiquitin-conjugating enzyme E2 N (Homo sapiens), P61088; in the data active = inhibition above about 45%, passing the limit was not always enough
SENP6 block = SENP6 protease inhibitors, primary screen, biochemical, luminescence, uHTS; Sentrin-specific protease 6 (Homo sapiens), Q9GZR1; Recombinant SENP6 catalytic domain, aminoluciferin luminescence; inhibition, % at 10 µM; 1.8% of 330,000 active; AID 2599, 2010;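 active = inhibition above about 50% at the single tested dose, limit read from the data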
SENP7 inh = SENP7 protease inhibitors, primary screen, biochemical, luminescence, uHTS. inhibition, % at 5 µM. 1.5% of 330,000 active. recombinant SENP7, Z-RLRGG-aminoluciferin luminescence, 40 min. AID 434973, 2010;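 active = inhibition above about 50% at the single test dose, limit read from the data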
SENP8 block-2 = human SENP8 protease inhibitors, primary screen, biochemical, fluorescence, Nedd8 protein substrate, uHTS; recombinant SENP8; inhibition, % at 20 µM; AID 602440, 2012; Sentrin-specific protease 8 (Homo sapiens), Q96LD8; 0.64% of 360,000 active; in the data active = inhibition mostly above about 40%, no sharp cut-off; inactive = mostly below about 27%
SENP8 confirm = SENP8 protease inhibitors, retest, confirmation, biochemical, luminescence, single concentration; shares compounds with SENP7 inh; Recombinant SENP8, Z-RLRGG-aminoluciferin luminescence, 60 min; inhibition, % at 12.5 µM; 40% of 6,200 active; AID 488912, 2010;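 active = mean inhibition across replicates above about 50%, limit read from the data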
SENP6 confirm = SENP6 protease inhibitors, confirmation, biochemical, luminescence, single concentration | 58% of 6,200 active | inhibition, % at 12.5 µM | recombinant SENP6, Z-RLRGG-aminoluciferin luminescence | shares compounds with SENP7 inh | AID 488915, 2010
SENP7 confirm = SENP7 protease inhibitors, retest, confirmation, biochemical, luminescence, single concentration | shares compounds with SENP7 inh | 69% of 6,200 active | inhibition, % at 12.5 µM | recombinant SENP7, Z-RLRGG-aminoluciferin luminescence, 40 min
Casp3 select = caspase-3 protease inhibitors, confirmation, selectivity assay for SENP inhibitor project, biochemical, single concentration | shares compounds with SENP7 inh | purified caspase-3, Z-DEVD-aminoluciferin luminescence, 60 min | inhibition, % at 12.5 µM | 60% of 6,200 active | AID 488918, 2010;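 active = mean inhibition above about 50%, limit read from the data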
Target sequence (P42574 28-227 limits assumed): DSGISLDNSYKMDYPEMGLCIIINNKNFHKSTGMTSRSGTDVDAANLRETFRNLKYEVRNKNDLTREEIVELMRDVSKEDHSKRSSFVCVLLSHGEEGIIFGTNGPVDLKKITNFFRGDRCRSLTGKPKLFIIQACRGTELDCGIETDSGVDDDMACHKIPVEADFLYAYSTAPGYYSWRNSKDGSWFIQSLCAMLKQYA
SENP luc ctr = counter-screen for SENP inhibitors: luminescence interference; shares compounds with SENP7 inh; Pre-incubated SENP8/Z-RLRGG-aminoluciferin, luciferase luminescence interference; inhibition, % at 12.5 µM; 39% of 6,200 active; AID 488919;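 active = mean inhibition above about 50% when retested at one dose, limit read from the data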
A number is an active result; – = inactive; · = no result given.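 The calls were made as follows, unless noted: active = mean inhibition above about 50% in the one-dose retest (limit read from the data); inactive = the rest.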

SMILES | SENP8 block-1 | Apaf1 inhib | UBC13 polyUb | SENP6 block | SENP7 inh | SENP8 block-2 | SENP8 confirm | SENP6 confirm | SENP7 confirm | Casp3 select | SENP luc ctr
CCCC1(c2ccccc2)NC(=O)NC1=O (centres undefined) | – | – | – | – | – | – | · | · | · | · | ·
CCOC(=O)c1nn2c(C(F)(F)F)cc(-c3ccc(OC)cc3)nc2c1Br | – | – | – | – | – | – | · | · | · | · | ·
Cc1nn(-c2ccc(Cl)nn2)c(=O)c2ccccc12 | – | – | – | – | – | – | · | · | · | · | ·
O=C(Nc1ccc2ncccc2c1)c1cccc(Br)c1 | – | – | – | 53.4 | – | – | – | – | 65.0 | – | –
Cc1ccc(C(=O)COC(=O)c2cccs2)cc1 | 86.5 | – | – | 93.8 | 93.6 | – | 92.9 | 92.3 | 99.1 | 91.6 | 88.5
CN=C1S/C(=C\c2cc(C)n(-c3ccccc3F)c2C)C(=O)N1C | 63 | – | – | – | 66 | – | 86 | 88 | 96 | 70 | 74
Cc1ccsc1C(=O)Nc1ccc(C(=O)O)cc1 | 79 | – | – | – | 86 | – | – | 78 | 95 | 96 | 81
CCOC(=O)c1sc(NC(=O)c2sccc2C)cc1C | 97 | – | – | 99 | 100 | – | 100 | 101 | 104 | 99 | 97
CN1CCN(c2ccc(Cl)cc2NC(=O)c2cc(=O)[nH]c3ccccc23)CC1 | – | – | – | – | – | – | · | · | · | · | ·
COc1cccc2c1nc(C)c1cc(C)oc12 | – | – | – | – | – | – | · | · | · | · | ·
CC1=NN(C(N)=S)C(=O)C1N=Nc1cccc(C)c1 (centres undefined) | 60 | – | – | – | 54 | – | – | – | – | – | –
COc1cccc(Oc2cn[nH]c2-c2ccc(OC)cc2O)c1 | – | – | – | – | – | – | · | · | · | · | ·
O=C(Nc1ccccc1)c1cc2ccccc2o1 | 95 | – | – | 97 | 98 | – | 96 | 98 | 102 | 97 | 98
Cc1cc(Nc2cccc(F)c2)nc(NCc2ccccc2)n1 | – | – | – | – | – | – | · | · | · | · | ·
CCOc1ccc(N2C(N)=NC(N)=NC2(C)C)cc1 | – | – | – | – | – | – | · | · | · | · | ·
CC(C)(C)NC(=O)C(c1cccc2ccccc12)n1c(=O)c(-c2ccco2)nc2ccccc21 (centres undefined) | · | · | · | · | · | – | · | · | · | · | ·
O=C(/C=C/c1cccs1)c1ccc(N2CCOCC2)cc1 | 72.0 | – | – | 84.2 | 87.4 | – | – | 81.7 | 93.2 | – | –
CSc1nnc(NC(=O)c2ccc3c(c2)OCO3)s1 | 89.8 | – | – | 96.4 | 96.9 | – | – | – | 64.5 | 51.2 | –
CN1C(=O)N(CC(=O)c2ccc3c(c2)OCO3)C(=O)C12CCCCC2 | · | · | · | · | · | – | · | · | · | · | ·
CN(C)c1ccc(/C=N/Nc2cccc(C(=O)O)c2)cc1 | 96.2 | – | – | 98.8 | – | – | 98.0 | 101.5 | 104.3 | 99.7 | 99.9
CCOC(=O)c1[nH]c2ccc(Br)cc2c1NC(=O)CCN1CCC(C)CC1 | – | – | – | – | – | – | · | · | · | · | ·
